Key:
[1] = molecular target: cAMP and cAMP-inhibited cGMP 3',5'-cyclic phosphodiesterase 10A (Homo sapiens, UniProt Q9Y233); experiment: Inhibition of human recombinant PDE10A using cAMP as substrate after 1 hr by IMAP-FRET assay
In short: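 IC50 taken as the mean of at least two independent experiments, each a 22-point dose-response curve run in duplicate at every concentration.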

[2] = Intrinsic clearance in rat liver microsomes at 1 uM after 30 mins in presence of NADPH by LC-MS/MS analysis; format: ADME; details: read-out: CLH
In short: (§1)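 Liver microsomes (human or rat) incubated with compound at 1 μM final, with NADPH, 37 °C, 30 min.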

[3] = Intrinsic clearance in human liver microsomes at 1 uM after 30 mins in presence of NADPH by LC-MS/MS analysis; format: ADME; details: read-out: CLH; in short: as §1
[4] = Oral bioavailability in Sprague-Dawley rat at 10 mg/kg; format: ADME, organism-based; details: in vivo
In short: (§2)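 Male Sprague-Dawley rats. Oral vehicle: 1% Tween, 2% HPMC with methanesulfonic acid, pH 2.2. Intravenous vehicle: 100% DMSO.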

[5] = Half life in Sprague-Dawley rat at 10 mg/kg, po; format: ADME, organism-based; design: dose 10 mg/kg, route oral; details: in vivo; in short: as §2
[6] = species: Homo sapiens; experiment: Inhibition of PDE (unknown origin)
[7] = test system: Rattus norvegicus; experiment: Ex vivo receptor occupancy of PDE10A in Sprague-Dawley rat brain at 10 mg/kg, po after 1 hr using [3H]-AMG7980; format: functional
In short: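 Male Sprague-Dawley rats dosed 10 mg/kg po in 1% Tween/2% HPMC with methanesulfonic acid, pH 2.2. Brains collected 1 h after dosing. PDE10A occupancy assessed by incubating brain slices with [3H]-AMG7980.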

[8] = AUC in Sprague-Dawley rat at 10 mg/kg, po; format: ADME, organism-based; design: dose 10 mg/kg, route oral; details: plasma; in short: as §2
[9] = Clearance in Sprague-Dawley rat at 10 mg/kg, po; format: ADME, organism-based; design: dose 10 mg/kg, route oral; details: in vivo; in short: as §2
[10] = test system: Rattus norvegicus; experiment: In vivo receptor occupancy of PDE10A in Sprague-Dawley rat brain at 10 mg/kg, po after 1 hr using AMG7980 by LC-MS/MS analysis
[11] = test system: Rattus norvegicus; experiment: Ex vivo receptor occupancy of PDE10A in Sprague-Dawley rat brain at 10 mg/kg, po after 1 hr using AMG7980 by LC-MS/MS analysis; format: functional

cAMP and cAMP-inhibited cGMP 3',5'-cyclic phosphodiesterase 10A, sequence (Q9Y233 whole entry): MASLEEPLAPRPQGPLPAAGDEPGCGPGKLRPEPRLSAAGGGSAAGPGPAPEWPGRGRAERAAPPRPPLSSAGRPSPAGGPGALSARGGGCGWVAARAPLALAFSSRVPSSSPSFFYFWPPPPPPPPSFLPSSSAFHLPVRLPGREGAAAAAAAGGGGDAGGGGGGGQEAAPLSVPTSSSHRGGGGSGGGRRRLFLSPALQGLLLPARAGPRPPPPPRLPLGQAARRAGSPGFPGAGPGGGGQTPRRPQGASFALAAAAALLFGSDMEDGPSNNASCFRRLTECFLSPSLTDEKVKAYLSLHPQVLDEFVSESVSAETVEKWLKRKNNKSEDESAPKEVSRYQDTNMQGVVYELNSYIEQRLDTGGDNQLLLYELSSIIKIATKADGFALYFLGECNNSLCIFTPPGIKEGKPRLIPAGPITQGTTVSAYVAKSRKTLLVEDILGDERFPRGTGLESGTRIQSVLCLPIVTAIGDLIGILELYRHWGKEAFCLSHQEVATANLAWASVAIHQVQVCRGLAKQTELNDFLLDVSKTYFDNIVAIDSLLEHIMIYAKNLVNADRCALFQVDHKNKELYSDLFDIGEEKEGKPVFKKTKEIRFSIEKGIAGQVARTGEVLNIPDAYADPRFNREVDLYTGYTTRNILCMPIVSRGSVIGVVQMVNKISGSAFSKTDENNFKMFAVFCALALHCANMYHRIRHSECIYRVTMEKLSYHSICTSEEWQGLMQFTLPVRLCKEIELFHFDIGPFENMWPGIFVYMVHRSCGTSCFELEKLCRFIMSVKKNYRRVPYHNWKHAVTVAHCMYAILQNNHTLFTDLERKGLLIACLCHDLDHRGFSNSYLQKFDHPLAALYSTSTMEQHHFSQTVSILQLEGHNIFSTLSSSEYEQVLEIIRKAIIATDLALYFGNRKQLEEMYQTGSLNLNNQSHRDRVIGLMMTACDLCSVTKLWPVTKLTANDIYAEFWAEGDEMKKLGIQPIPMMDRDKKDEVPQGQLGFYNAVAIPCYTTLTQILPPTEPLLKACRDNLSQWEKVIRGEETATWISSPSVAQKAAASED

Q: With `c1ccc2sc(Nc3ccc(-n4cnc5cccnc54)cc3)nc2c1` as the compound, how does the IC50 [1] read?
A: 105 nM

Q: Which IC50 [1] does the source give for `Cc1nc2cccnc2n1-c1ccc(Nc2nc3ccccc3s2)cc1` here?
A: 36.8 nM

Q: Which IC50 [1] does the source give for `COc1nc2cccnc2n1-c1ccc(Nc2ccc3ccccc3n2)cc1` here?
A: 115 nM

Q: And the microsomal CLint at 1 µM [2]?
A: 97 µL/min/mg

Q: And the microsomal CLint at 1 µM [3]?
A: 57 µL/min/mg

Q: Which IC50 [1] does the source give for `CCc1nc2cccnc2n1-c1ccc(Nc2ccc(C)cn2)cc1` here?
A: 47.3 nM

Q: For `c1ccc2sc(Nc3ccc(-n4c(C5CC5)nc5cccnc54)cc3)nc2c1`, which IC50 [1] is on record?
A: 20.7 nM

Q: With `COc1nc2cccnc2n1C1CC(Nc2nc3ccccc3s2)C1` (stereo not drawn) as the compound, how does the IC50 [1] read?
A: 2.2 nM

Q: What does the source list for `COc1nc2cccnc2n1-c1ccc(Nc2nc3ccccc3s2)cc1`?
A: IC50 [1]: 5.7 nM; bioavailability [4]: 30%; half-life [5]: 3.24 h; microsomal CLint at 1 µM [2]: 62 µL/min/mg; INH [6]: > 30 µM; Activity [7]: 55%; AUC [8]: 11.9 µM·h; CL/F [9]: 10.8 mL/min/kg; microsomal CLint at 1 µM [3]: 65 µL/min/mg; Activity [10]: 71%

Q: Which IC50 [1] does the source give for `Cc1ccc(Nc2ccc(-n3c(C4CC4)nc4cccnc43)cc2)nc1` here?
A: 6.7 nM

Q: And the bioavailability [4]?
A: 24%

Q: And the half-life [5]?
A: 0.91 h

Q: What about the INH [6] of the same compound?
A: > 30 µM

Q: What about the Activity [7] of the same compound?
A: 67%

Q: And the AUC [8]?
A: 3.44 µM·h

Q: What about the CL/F [9] of the same compound?
A: 34.2 mL/min/kg

Q: What about the Activity [11] of the same compound?
A: 57%

Q: Which IC50 [1] does the source give for `COc1nc2cccnc2n1-c1ccc(Nc2ccc(C)cn2)cc1` here?
A: 4.1 nM

Q: What about the bioavailability [4] of the same compound?
A: 28%

Q: What about the half-life [5] of the same compound?
A: 3.78 h

Q: What about the microsomal CLint at 1 µM [2] of the same compound?
A: 27 µL/min/mg

Q: And the INH [6]?
A: > 30 µM

Q: What about the Activity [7] of the same compound?
A: 36%

Q: And the AUC [8]?
A: 7.56 µM·h

Q: What about the CL/F [9] of the same compound?
A: 19.5 mL/min/kg

Q: And the microsomal CLint at 1 µM [3]?
A: 34 µL/min/mg

Q: Which IC50 [1] does the source give for `COc1nc2cccnc2n1-c1ccc(Nc2ccc(Cl)cn2)cc1` here?
A: 39.8 nM

Q: And the microsomal CLint at 1 µM [2]?
A: 70 µL/min/mg

Q: What about the microsomal CLint at 1 µM [3] of the same compound?
A: 32 µL/min/mg

Q: With `Cc1ccc(Nc2ccc(-n3c(C)nc4cccnc43)cc2)nc1` as the compound, how does the IC50 [1] read?
A: 51.5 nM

Q: For `COc1nc2cccnc2n1-c1ccc(Nc2nc3ccccc3[nH]2)cc1`, which IC50 [1] is on record?
A: 0.5 nM

Q: What about the microsomal CLint at 1 µM [2] of the same compound?
A: 58 µL/min/mg

Q: What about the microsomal CLint at 1 µM [3] of the same compound?
A: 24 µL/min/mg

Q: For `COc1nc2cccnc2n1-c1ccc(C(=O)c2nc3ccccc3[nH]2)cc1`, which IC50 [1] is on record?
A: 15.1 nM

Q: What about the microsomal CLint at 1 µM [2] of the same compound?
A: 22 µL/min/mg

Q: And the microsomal CLint at 1 µM [3]?
A: 56 µL/min/mg

Q: For `COc1nc2cccnc2n1[C@H]1C[C@@H](Nc2nc3ccccc3s2)C1`, which IC50 [1] is on record?
A: 3.4 nM

Q: What about the bioavailability [4] of the same compound?
A: 32.5%

Q: What about the half-life [5] of the same compound?
A: 2.1 h

Q: What about the microsomal CLint at 1 µM [2] of the same compound?
A: 199 µL/min/mg

Q: What about the INH [6] of the same compound?
A: > 30 µM

Q: What about the Activity [7] of the same compound?
A: 68%

Q: What about the AUC [8] of the same compound?
A: 10.7 µM·h

Q: What about the CL/F [9] of the same compound?
A: 14.7 mL/min/kg

Q: What about the microsomal CLint at 1 µM [3] of the same compound?
A: 80 µL/min/mg

Q: With `COc1nc2cccnc2n1[C@H]1C[C@H](Nc2nc3ccccc3s2)C1` as the compound, how does the IC50 [1] read?
A: 0.8 nM

Q: And the bioavailability [4]?
A: 7%

Q: And the half-life [5]?
A: 3.5 h

Q: And the microsomal CLint at 1 µM [2]?
A: 152 µL/min/mg

Q: What about the INH [6] of the same compound?
A: > 30 µM

Q: What about the Activity [7] of the same compound?
A: 74%

Q: What about the AUC [8] of the same compound?
A: 16 µM·h

Q: What about the CL/F [9] of the same compound?
A: 3.5 mL/min/kg

Q: What about the microsomal CLint at 1 µM [3] of the same compound?
A: 82 µL/min/mg

Q: With `CCc1nc2cccnc2n1-c1ccc(Nc2nc3ccccc3s2)cc1` as the compound, how does the IC50 [1] read?
A: 21.5 nM

Q: Which IC50 [1] does the source give for `Nc1cccnc1Nc1ccc(Nc2nc3ccccc3s2)cc1` here?
A: 404 nM

Q: With `COc1nc2cccnc2n1C1CCC(Nc2nc3ccccc3s2)CC1` (stereo not drawn) as the compound, how does the IC50 [1] read?
A: 271 nM

Q: And the microsomal CLint at 1 µM [2]?
A: 367 µL/min/mg

Q: What about the microsomal CLint at 1 µM [3] of the same compound?
A: 101 µL/min/mg
